Measurements from ChEMBL document CHEMBL1136741, “Role of the glycopeptide framework in the antibacterial activity of hydrophobic derivatives of glycopeptide antibiotics” (2003).
Values after ≈ are worked out from the molar mass of the structure shown.

Tests used:
Enterococcus faecium [1] = experiment: Antibacterial activity against glycopeptide resistant Enterococcus faecium 569 strain; format: functional
Method in brief: (§1)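 MIC by broth microdilution in Mueller Hinton broth following NCCLS procedures. Compounds were dissolved in 10% DMSO in water, then diluted in broth. Final DMSO was 1.28% at 128 µg/mL antibiotic down to 0.0013% at 0.13 µg/mL. Repeat determinations were usually identical and always within 2-fold.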

Enterococcus faecium [2] = experiment: Antibacterial activity against glycopeptide susceptible Enterococcus faecium 568 strain; format: functional
Method in brief: (§2)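 MIC by broth microdilution in Mueller Hinton broth following NCCLS procedures. Compounds dissolved in 10% DMSO in water, then diluted in broth; test range 128 to 0.13 µg/mL, final DMSO 1.28% to 0.0013% accordingly. Repeat determinations usually identical and always within 2-fold. Strain 533 is a clinical isolate; strain 602 is a clinical S. haemoliticus isolate.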

Enterococcus faecalis [3] = experiment: Antibacterial activity against glycopeptide resistant Enterococcus faecalis 560 strain; format: functional; method in brief: as §1
Enterococcus faecalis [4] = experiment: Antibacterial activity against glycopeptide susceptible Enterococcus faecalis 559 strain; format: functional; method in brief: as §2
Staphylococcus aureus [5] = experiment: Antibacterial activity against glycopeptide intermediate resistant Staphylococcus aureus 3797 strain; format: functional; method in brief: as §1
Staphylococcus aureus [6] = experiment: Antibacterial activity against glycopeptide intermediate resistant Staphylococcus aureus 3798 strain; format: functional; method in brief: as §1
[7] = test system: Staphylococcus epidermidis; experiment: Antibacterial activity against Staphylococcus epidermis 533 strain; format: functional
[8] = test system: Staphylococcus haemolyticus; experiment: Antibacterial activity against Staphylococcus haemolyticus 602 strain

CCCCCCCCCCNC(=O)[C@H]1NC(=O)[C@H]2NC(=O)[C@H](NC(=O)[C@@H]3NC(=O)[C@H](CC(N)=O)NC(=O)[C@H](NC(=O)[C@@H](CC(C)C)NC)[C@H](O)c4ccc(c(Cl)c4)Oc4cc3cc(c4O[C@@H]3O[C@H](CO)[C@@H](O)[C@H](O)[C@H]3O[C@H]3C[C@](C)(N)C(O)[C@H](C)O3)Oc3ccc(cc3Cl)[C@H]2O)c2ccc(O)c(c2)-c2c(O)cc(O)cc21 (stereo partly specified)
MIC (Enterococcus faecium [1]): 8 µg/mL (≈ 5.04 µM) | MIC (Enterococcus faecium [2]): 0.5 µg/mL (≈ 0.315 µM) | MIC (Enterococcus faecalis [3]): 8 µg/mL (≈ 5.04 µM) | MIC (Enterococcus faecalis [4]): 0.5 µg/mL (≈ 0.315 µM) | MIC (Staphylococcus aureus [5]): 1 µg/mL (≈ 0.63 µM) | MIC (Staphylococcus aureus [6]): 1 µg/mL (≈ 0.63 µM) | MIC [7]: 0.5 µg/mL (≈ 0.315 µM) | MIC [8]: 1 µg/mL (≈ 0.63 µM)

NC(=O)C[C@@H]1NC(=O)[C@H](N)[C@H](O)c2ccc(c(Cl)c2)Oc2cc3cc(c2O)Oc2ccc(cc2)[C@@H](O)[C@@H]2NC(=O)[C@H](NC(=O)[C@@H]3NC1=O)c1ccc(O)c(c1)-c1c(O)cc(O)cc1[C@@H](C(=O)O)NC2=O
MIC (Enterococcus faecium [2]): > 128 µg/mL | MIC (Enterococcus faecalis [4]): > 128 µg/mL | MIC (Staphylococcus aureus [5]): > 128 µg/mL | MIC (Staphylococcus aureus [6]): > 128 µg/mL | MIC [7]: > 128 µg/mL | MIC [8]: > 128 µg/mL

C[C@@H]1O[C@@H](O[C@H]2[C@H](Oc3c4cc5cc3Oc3ccc(cc3Cl)[C@@H](O)[C@@H](N)C(=O)N[C@@H](CC(N)=O)C(=O)N[C@H]5C(=O)N[C@H]3C(=O)N[C@H](C(=O)N[C@H](C(=O)NCc5ccc(-c6ccc(Cl)cc6)cc5)c5cc(O)cc(O)c5-c5cc3ccc5O)[C@H](O[C@H]3C[C@](C)(N)[C@@H](O)[C@H](C)O3)c3ccc(cc3)O4)O[C@H](CO)[C@@H](O)[C@@H]2O)C[C@](C)(N)[C@H]1O
MIC (Enterococcus faecium [1]): 2 µg/mL (≈ 1.23 µM) | MIC (Enterococcus faecium [2]): 4 µg/mL (≈ 2.45 µM) | MIC (Enterococcus faecalis [3]): 4 µg/mL (≈ 2.45 µM) | MIC (Enterococcus faecalis [4]): 4 µg/mL (≈ 2.45 µM) | MIC (Staphylococcus aureus [5]): 8 µg/mL (≈ 4.91 µM) | MIC (Staphylococcus aureus [6]): 8 µg/mL (≈ 4.91 µM) | MIC [7]: 4 µg/mL (≈ 2.45 µM) | MIC [8]: 4 µg/mL (≈ 2.45 µM)

CCCCCCCCCCNC(=O)[C@H]1NC(=O)[C@H]2NC(=O)[C@H](NC(=O)[C@H](N)c3cc(Oc4ccc(C[C@@H](N)CO)cc4Cl)c(O)c(c3)Oc3ccc(cc3Cl)[C@H]2O[C@@H]2O[C@@H](CO)[C@@H](O)[C@H](O)[C@@H]2NC(C)=O)c2ccc(O)c(c2)-c2c(O[C@H]3O[C@H](CO)[C@@H](O)[C@@H](O)[C@@H]3O)cc(O)cc21
MIC (Enterococcus faecium [1]): 16 µg/mL (≈ 11.5 µM) | MIC (Enterococcus faecium [2]): 16 µg/mL (≈ 11.5 µM) | MIC (Enterococcus faecalis [3]): 64 µg/mL (≈ 45.9 µM) | MIC (Enterococcus faecalis [4]): 16 µg/mL (≈ 11.5 µM) | MIC (Staphylococcus aureus [5]): 32 µg/mL (≈ 22.9 µM) | MIC (Staphylococcus aureus [6]): 16 µg/mL (≈ 11.5 µM) | MIC [7]: 16 µg/mL (≈ 11.5 µM) | MIC [8]: 32 µg/mL (≈ 22.9 µM)

CCCCCCCCCCNC(=O)[C@H]1NC(=O)[C@H]2NC(=O)[C@H](NC(=O)[C@@H]3NC(=O)[C@H](CC(N)=O)NC(=O)[C@H](NC(=O)[C@@H](CC(C)C)NC)[C@H](O)c4ccc(c(Cl)c4)Oc4cc3cc(c4O)Oc3ccc(cc3)[C@H]2O)c2ccc(O)c(c2)-c2c(O)cc(O)cc21
MIC (Enterococcus faecium [1]): 4 µg/mL (≈ 3.2 µM) | MIC (Enterococcus faecium [2]): 4 µg/mL (≈ 3.2 µM) | MIC (Enterococcus faecalis [3]): 4 µg/mL (≈ 3.2 µM) | MIC (Enterococcus faecalis [4]): 4 µg/mL (≈ 3.2 µM) | MIC (Staphylococcus aureus [5]): 4 µg/mL (≈ 3.2 µM) | MIC (Staphylococcus aureus [6]): 4 µg/mL (≈ 3.2 µM) | MIC [7]: 4 µg/mL (≈ 3.2 µM) | MIC [8]: 4 µg/mL (≈ 3.2 µM)

CN[C@H](CC(C)C)C(=O)N[C@H]1C(=O)N[C@@H](CC(N)=O)C(=O)N[C@H]2C(=O)N[C@H]3C(=O)N[C@H](C(=O)N[C@H](C(=O)NCc4ccc(-c5ccc(Cl)cc5)cc4)c4cc(O)cc(O)c4-c4cc3ccc4O)[C@H](O[C@H]3C[C@](C)(N)[C@@H](O)[C@H](C)O3)c3ccc(cc3)Oc3cc2cc(c3O[C@@H]2O[C@H](CO)[C@@H](O)[C@H](O)[C@H]2O[C@H]2C[C@](C)(N)[C@@H](O)[C@H](C)O2)Oc2ccc(cc2Cl)[C@H]1O
MIC (Enterococcus faecium [1]): 4 µg/mL (≈ 2.28 µM) | MIC (Enterococcus faecium [2]): 1 µg/mL (≈ 0.569 µM) | MIC (Enterococcus faecalis [3]): 4 µg/mL (≈ 2.28 µM) | MIC (Enterococcus faecalis [4]): 2 µg/mL (≈ 1.14 µM) | MIC (Staphylococcus aureus [5]): 4 µg/mL (≈ 2.28 µM) | MIC (Staphylococcus aureus [6]): 4 µg/mL (≈ 2.28 µM) | MIC [7]: 2 µg/mL (≈ 1.14 µM) | MIC [8]: 1 µg/mL (≈ 0.569 µM)

C[C@@H]1O[C@@H](O[C@H]2[C@H](Oc3c4cc5cc3Oc3ccc(cc3Cl)[C@@H](O)[C@@H](N)C(=O)N[C@@H](CC(N)=O)C(=O)N[C@H]5C(=O)N[C@H]3C(=O)N[C@H](C(=O)N[C@H](C(=O)O)c5cc(O)cc(O)c5-c5cc3ccc5O)[C@H](O[C@H]3C[C@](C)(N)[C@@H](O)[C@H](C)O3)c3ccc(cc3)O4)O[C@H](CO)[C@@H](O)[C@@H]2O)C[C@](C)(N)[C@H]1O
MIC (Enterococcus faecium [1]): > 128 µg/mL | MIC (Enterococcus faecium [2]): 16 µg/mL (≈ 11.2 µM) | MIC (Enterococcus faecalis [3]): > 128 µg/mL | MIC (Enterococcus faecalis [4]): 16 µg/mL (≈ 11.2 µM) | MIC (Staphylococcus aureus [5]): 64 µg/mL (≈ 44.7 µM) | MIC (Staphylococcus aureus [6]): 64 µg/mL (≈ 44.7 µM) | MIC [7]: 16 µg/mL (≈ 11.2 µM) | MIC [8]: 16 µg/mL (≈ 11.2 µM)

CCCCCCCCCCNC(=O)[C@H]1NC(=O)[C@H]2NC(=O)[C@H](NC(=O)[C@@H]3NC(=O)[C@H](CC(N)=O)NC(=O)[C@H](N)[C@H](O)c4ccc(c(Cl)c4)Oc4cc3cc(c4O[C@@H]3O[C@H](CO)[C@@H](O)[C@H](O)[C@H]3O[C@H]3C[C@](C)(N)[C@@H](O)[C@H](C)O3)Oc3ccc(cc3)[C@H]2O[C@H]2C[C@](C)(N)[C@@H](O)[C@H](C)O2)c2ccc(O)c(c2)-c2c(O)cc(O)cc21
MIC (Enterococcus faecium [1]): 2 µg/mL (≈ 1.27 µM) | MIC (Enterococcus faecium [2]): 2 µg/mL (≈ 1.27 µM) | MIC (Enterococcus faecalis [3]): 4 µg/mL (≈ 2.55 µM) | MIC (Enterococcus faecalis [4]): 2 µg/mL (≈ 1.27 µM) | MIC (Staphylococcus aureus [5]): 4 µg/mL (≈ 2.55 µM) | MIC (Staphylococcus aureus [6]): 8 µg/mL (≈ 5.1 µM) | MIC [7]: 0.5 µg/mL (≈ 0.318 µM) | MIC [8]: 1 µg/mL (≈ 0.637 µM)

CCCCCCCCCCNC(=O)[C@H]1NC(=O)[C@H]2NC(=O)[C@H](NC(=O)[C@@H]3NC(=O)[C@H](CC(N)=O)NC(=O)[C@H](N)[C@H](O)c4ccc(c(Cl)c4)Oc4cc3cc(c4O)Oc3ccc(cc3)[C@H]2O)c2ccc(O)c(c2)-c2c(O)cc(O)cc21
MIC (Enterococcus faecium [1]): 64 µg/mL (≈ 57.1 µM) | MIC (Enterococcus faecium [2]): 64 µg/mL (≈ 57.1 µM) | MIC (Enterococcus faecalis [3]): > 128 µg/mL | MIC (Enterococcus faecalis [4]): 64 µg/mL (≈ 57.1 µM) | MIC (Staphylococcus aureus [5]): 32 µg/mL (≈ 28.5 µM) | MIC (Staphylococcus aureus [6]): 32 µg/mL (≈ 28.5 µM) | MIC [7]: 16 µg/mL (≈ 14.3 µM) | MIC [8]: 64 µg/mL (≈ 57.1 µM)

CN[C@H](CC(C)C)C(=O)N[C@H]1C(=O)N[C@@H](CC(N)=O)C(=O)N[C@H]2C(=O)N[C@H]3C(=O)N[C@H](C(=O)N[C@H](C(=O)NCc4ccc(-c5ccc(Cl)cc5)cc4)c4cc(O)cc(O)c4-c4cc3ccc4O)[C@H](O)c3ccc(cc3)Oc3cc2cc(c3O)Oc2ccc(cc2Cl)[C@H]1O
MIC (Enterococcus faecium [1]): 8 µg/mL (≈ 6.11 µM) | MIC (Enterococcus faecium [2]): 8 µg/mL (≈ 6.11 µM) | MIC (Enterococcus faecalis [3]): 8 µg/mL (≈ 6.11 µM) | MIC (Enterococcus faecalis [4]): 8 µg/mL (≈ 6.11 µM) | MIC (Staphylococcus aureus [5]): 8 µg/mL (≈ 6.11 µM) | MIC (Staphylococcus aureus [6]): 8 µg/mL (≈ 6.11 µM) | MIC [7]: 4 µg/mL (≈ 3.06 µM) | MIC [8]: 8 µg/mL (≈ 6.11 µM)

CCCCCCCCCCNC(=O)[C@H]1NC(=O)[C@H]2NC(=O)[C@H](NC(=O)[C@@H]3NC(=O)[C@H](CC(N)=O)NC(=O)[C@H](NC(=O)[C@@H](CC(C)C)NC)[C@H](O)c4ccc(c(Cl)c4)Oc4cc3cc(c4O[C@@H]3O[C@H](CO)[C@@H](O)[C@H](O)[C@H]3O[C@H]3C[C@](C)(N)[C@@H](O)[C@H](C)O3)Oc3ccc(cc3)[C@H]2O[C@H]2C[C@](C)(N)[C@@H](O)[C@H](C)O2)c2ccc(O)c(c2)-c2c(O)cc(O)cc21
MIC (Enterococcus faecium [1]): 2 µg/mL (≈ 1.18 µM) | MIC (Enterococcus faecium [2]): 0.5 µg/mL (≈ 0.295 µM) | MIC (Enterococcus faecalis [3]): 4 µg/mL (≈ 2.36 µM) | MIC (Enterococcus faecalis [4]): 1 µg/mL (≈ 0.589 µM) | MIC (Staphylococcus aureus [5]): 4 µg/mL (≈ 2.36 µM) | MIC (Staphylococcus aureus [6]): 4 µg/mL (≈ 2.36 µM) | MIC [7]: 0.13 µg/mL (≈ 0.0766 µM) | MIC [8]: 0.13 µg/mL (≈ 0.0766 µM)

CN[C@H](CC(C)C)C(=O)N[C@H]1C(=O)N[C@@H](CC(N)=O)C(=O)N[C@H]2C(=O)N[C@H]3C(=O)N[C@H](C(=O)N[C@H](C(=O)O)c4cc(O)cc(O)c4-c4cc3ccc4O)[C@H](O)c3ccc(c(Cl)c3)Oc3cc2cc(c3O[C@@H]2O[C@H](CO)[C@@H](O)[C@H](O)[C@H]2O[C@H]2C[C@](C)(N)[C@H](O)[C@H](C)O2)Oc2ccc(cc2Cl)[C@H]1O [VANCOMYCIN]
MIC (Enterococcus faecium [1]): > 128 µg/mL | MIC (Enterococcus faecalis [3]): > 128 µg/mL | MIC (Enterococcus faecalis [4]): 1 µg/mL (≈ 0.69 µM) | MIC (Staphylococcus aureus [5]): 16 µg/mL (≈ 11 µM) | MIC (Staphylococcus aureus [6]): 8 µg/mL (≈ 5.52 µM)
